{
  "source": "ChEMBL document CHEMBL4373727",
  "about": "“Thienopyrimidinone Derivatives That Inhibit Bacterial tRNA (Guanine37-N1)-Methyltransferase (TrmD) by Restructuring the Active Site with a Tyrosine-Flipping Mechanism” (J Med Chem, 2019)",
  "key": {"[1]": {"test_system": "Mycolicibacterium smegmatis", "experiment": "Bactericidal activity against Mycolicibacterium smegmatis MC2 155 assessed as reduction in CFU at 1 to 4 times MIC90 incubated for 24 hrs", "format": "functional", "settings": "MC2 155, 24 h, read-out: MBC99.9"}, "[2]": {"molecular_target": "T1, tRNA (guanine-N(1)-)-methyltransferase (Pseudomonas aeruginosa (strain ATCC 15692 / DSM 22644 / CIP 104116 / JCM14847 / LMG 12228 / 1C / PRS 101 / PAO1)) (UniProt Q9HXQ1)", "T1 sequence (whole entry)": "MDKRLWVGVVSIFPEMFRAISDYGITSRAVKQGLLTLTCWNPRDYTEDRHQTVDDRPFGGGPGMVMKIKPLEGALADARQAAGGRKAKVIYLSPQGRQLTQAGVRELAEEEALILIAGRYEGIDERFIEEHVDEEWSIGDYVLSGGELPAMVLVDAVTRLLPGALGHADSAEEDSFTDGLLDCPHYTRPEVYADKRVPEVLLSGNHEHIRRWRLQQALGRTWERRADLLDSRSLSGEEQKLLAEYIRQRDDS", "experiment": "Binding affinity to Pseudomonas aeruginosa tRNA (guanine(37)-N1)-methyltransferase (Leu5 to Asp25 residues) expressed in Escherichia coli BL21 (DE3) Rosetta T1R cells assessed as association rate constant by surface plasmon resonance assay", "method_in_brief": "(§1)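 SPR at 25 °C. His-tagged TrmD (50 μg/mL) captured on an anti-His antibody surface (about 2200 RU), with a blank reference cell. Buffer: 50 mM Tris-HCl pH 8, 150 mM NaCl, 1 mM MgCl2, 1 mM DTT, 0.05% Tween-20. Analyte in 2-fold dilutions, injected lowest to highest at 30 μL/min, 30 s contact, 240 s dissociation. KD from steady-state affinity fit.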"}, "[3]": {"test_system": "Staphylococcus aureus", "experiment": "Antibacterial activity against methicillin-resistant Staphylococcus aureus ATCC 43300 incubated for 24 hrs by serial broth microdilution method", "format": "functional", "settings": "ATCC 43300, 24 h", "method_in_brief": "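Growth read by OD600. MRSA in cation-adjusted Mueller–Hinton broth, M. smegmatis in complete 7H9. MIC50 and MIC90 are 50% and 90% growth inhibition versus drug-free controls. Two independent experiments, each in duplicate.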"}, "[4]": {"test_system": "Pseudomonas aeruginosa", "experiment": "Bactericidal activity against Pseudomonas aeruginosa PA14 assessed as reduction in CFU at 1 to 4 times MIC90 incubated for 24 hrs", "format": "functional, organism-based"}, "[5]": {"test_system": "Erythrocyte", "experiment": "Hemolytic activity in human RBC at 100 uM measured after 1 hr", "format": "ADME, cell-based", "method_in_brief": "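Fresh human RBCs were PBS-washed and resuspended to OD600 24, then mixed 1:1 by volume with compound serially diluted in PBS. Incubated 1 h at 37 °C without shaking and centrifuged at 1000g for 15 min. Triton X-100 served as positive control. Run in triplicate.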"}, "[6]": {"test_system": "Mycobacterium tuberculosis", "experiment": "Antibacterial activity against Mycobacterium tuberculosis ATCC 27294 incubated for 7 days by broth dilution method", "format": "functional", "settings": "ATCC 27294, 168 h", "method_in_brief": "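M. tuberculosis ATCC 27294 in complete 7H9 with 0.05% Tween 80, 0.5% glycerol and 10% ADC. Mid-log cells adjusted to OD600 0.1 and added 1:1 to 2-fold serial compound dilutions (highest 100 μM). Incubated 7 d at 37 °C with shaking at 80 rpm, then OD600 read. Isoniazid positive control. MIC50/MIC90 versus drug-free controls. Biological duplicates.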"}, "[7]": {"molecular_target": "T2, tRNA (guanine-N(1)-)-methyltransferase (Mycobacterium tuberculosis (strain ATCC 25618 / H37Rv), UniProt P9WFY7)", "T2 sequence (P9WFY7 whole entry)": "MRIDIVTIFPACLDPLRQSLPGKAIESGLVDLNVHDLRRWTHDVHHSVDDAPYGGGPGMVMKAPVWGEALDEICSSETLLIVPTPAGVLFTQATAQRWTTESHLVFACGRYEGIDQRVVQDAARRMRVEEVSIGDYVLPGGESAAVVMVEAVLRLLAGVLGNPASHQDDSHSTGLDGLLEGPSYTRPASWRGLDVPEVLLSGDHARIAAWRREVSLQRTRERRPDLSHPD", "experiment": "Binding affinity to full length Mycobacterium tuberculosis tRNA (guanine(37)-N1)-methyltransferase expressed in Escherichia coli BL21 (DE3) by surface plasmon resonance assay", "method_in_brief": "as §1"}, "[8]": {"test_system": "Salmonella enteritidis", "experiment": "Bactericidal activity against Salmonella enteritidis ATCC 13076 assessed as reduction in CFU at 1 to 4 times MIC90 incubated for 24 hrs", "format": "functional", "settings": "Salmonella enterica subsp. enterica serovar Enteritidis"}, "[9]": {"molecular_target": "T3, tRNA (guanine-N(1)-)-methyltransferase (Staphylococcus aureus (strain NCTC 8325 / PS 47)) (UniProt Q2FZ43)", "T3 sequence (whole entry)": "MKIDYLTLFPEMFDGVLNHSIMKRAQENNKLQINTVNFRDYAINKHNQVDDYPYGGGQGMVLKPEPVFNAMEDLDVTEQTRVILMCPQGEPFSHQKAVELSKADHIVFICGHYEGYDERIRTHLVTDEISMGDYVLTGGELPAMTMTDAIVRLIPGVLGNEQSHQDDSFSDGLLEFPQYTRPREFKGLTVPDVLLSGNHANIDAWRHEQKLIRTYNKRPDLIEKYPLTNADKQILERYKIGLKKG", "experiment": "Binding affinity to full length Staphylococcus aureus tRNA (guanine(37)-N1)-methyltransferase expressed in Escherichia coli BL21 (DE3) assessed as association rate constant by surface plasmon resonance assay", "method_in_brief": "as §1"}, "[10]": {"molecular_target": "T1, tRNA (guanine-N(1)-)-methyltransferase (Pseudomonas aeruginosa (strain ATCC 15692 / DSM 22644 / CIP 104116 / JCM14847 / LMG 12228 / 1C / PRS 101 / PAO1))", "experiment": "Inhibition of Pseudomonas aeruginosa tRNA (guanine(37)-N1)-methyltransferase (Leu5 to Asp25 residues) expressed in Escherichia coli BL21 (DE3) Rosetta T1R cells assessed as reduction in S-adenosyl-L-homocysteine production preincubated for 30 mins followed by 1.5 to 15 uM of tRNALeu(CAG) substrate and SAM addition and measured after 60 mins by MTase-Glo assay"}, "[11]": {"test_system": "Klebsiella pneumoniae", "experiment": "Antibacterial activity against Klebsiella pneumoniae ATCC 13883 incubated for 24 hrs by serial broth microdilution method", "format": "functional, organism-based", "method_in_brief": "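Log-phase cultures from four colonies grown overnight at 37 °C, inoculated at ~5×10^5 cells/mL in cation-adjusted Mueller–Hinton broth with serially diluted compound. Grown 24 h at 37 °C, then OD600 read. MIC50/MIC90 are the concentrations giving 50%/90% growth inhibition relative to drug-free controls. Two independent experiments in duplicate.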"}, "[12]": {"test_system": "Streptococcus pneumoniae", "experiment": "Antibacterial activity against Streptococcus pneumoniae ATCC 49619 at 100 uM incubated for 24 hrs", "format": "functional, organism-based", "method_in_brief": "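Single 100 μM screen in MH medium with 3% defibrinated sheep blood at 37 °C under 5% CO2, ~5×10^5 cells/mL, 24 h.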"}, "[13]": {"molecular_target": "T3, tRNA (guanine-N(1)-)-methyltransferase (Staphylococcus aureus (strain NCTC 8325 / PS 47))", "experiment": "Binding affinity to full length Staphylococcus aureus tRNA (guanine(37)-N1)-methyltransferase expressed in Escherichia coli BL21 (DE3) assessed as dissociation rate constant by surface plasmon resonance assay", "method_in_brief": "as §1"}, "[14]": {"experiment": "Selectivity ratio of Kd for full length Staphylococcus aureus tRNA (guanine(37)-N1)-methyltransferase expressed in Escherichia coli BL21 (DE3) to Kd for Pseudomonas aeruginosa tRNA (guanine(37)-N1)-methyltransferase (Leu5 to Asp25 residues) expressed in Escherichia coli BL21 (DE3) Rosetta T1R cells"}},
  "note": "The source made the active and inactive calls. Unless noted, no cut-off for these calls is given here.",
  "data": [
    {"smiles": "CCCCCCCCNCc1ccc(CNC(=O)c2csc3nc[nH]c(=O)c23)cc1", "values": [
      {"measurement": "MBC", "setting": "[1]", "result": "> 100", "unit": "µM"},
      {"measurement": "Ka", "setting": "[2]", "result": "1.35e+07", "unit": "M⁻¹ s⁻¹"},
      {"measurement": "MIC50", "setting": "[3]", "result": 31, "unit": "µM"},
      {"measurement": "MIC90", "setting": "[3]", "result": 36, "unit": "µM"},
      {"measurement": "MBC99.9", "setting": "[4]", "result": "inactive"},
      {"measurement": "Activity", "setting": "[5]", "result": "Non-Toxic"},
      {"measurement": "MIC50", "setting": "[6]", "result": 78, "unit": "µM"},
      {"measurement": "MIC90", "setting": "[6]", "result": "> 100", "unit": "µM"},
      {"measurement": "Kd", "setting": "[7]", "result": 0.19, "unit": "µM"},
      {"measurement": "MBC99.9", "setting": "[8]", "result": "inactive"},
      {"measurement": "Ka", "setting": "[9]", "result": "2.94e+06", "unit": "M⁻¹ s⁻¹"},
      {"measurement": "inhibition", "setting": "[10]", "result": "Dose-dependent effect"},
      {"measurement": "MIC50", "setting": "[11]", "result": "inactive"},
      {"measurement": "MIC90", "setting": "[11]", "result": "inactive"},
      {"measurement": "Activity", "setting": "[12]", "result": "Active"},
      {"measurement": "Kdiss", "setting": "[13]", "result": 9.15, "unit": "s⁻¹"}
    ]},
    {"smiles": "NC1CCN(Cc2ccc(CNC(=O)c3csc4nc[nH]c(=O)c34)cc2)CC1", "values": [
      {"measurement": "Ka", "setting": "[2]", "result": 128000, "unit": "M⁻¹ s⁻¹"},
      {"measurement": "Ratio", "setting": "[14]", "result": "100 to 300"},
      {"measurement": "Kd", "setting": "[7]", "result": 10.4, "unit": "µM"},
      {"measurement": "Ka", "setting": "[9]", "result": 59900, "unit": "M⁻¹ s⁻¹"},
      {"measurement": "Activity", "setting": "[12]", "result": "inactive"},
      {"measurement": "Kdiss", "setting": "[13]", "result": 1.65, "unit": "s⁻¹"}
    ]}
  ]
}
